Assay results collected from several papers.
Lines come from different studies, so protocols differ.
Ntsr1: Neurotensin receptor type 1 (Ntsr1, Rattus norvegicus, UniProt P20789)
PCNA: Proliferating cell nuclear antigen (PCNA, Homo sapiens, UniProt P12004)
F10 trypsin-like site: Coagulation factor X, trypsin-like site (F10, Homo sapiens, UniProt P00742)

CCCCNNC(=O)c1ccc(Br)cc1
IC50 (Histone deacetylase 7 (HDAC7, Homo sapiens, UniProt Q8WUI4); enzyme activity, inhibitor, fluorescence): > 100 µM

CC(C)C[C@H](NC(=O)[C@H](Cc1ccccc1)NC(=O)c1cnccn1)B(O)O
IC50 (Coagulation factor X (F10, Homo sapiens, UniProt P00742); enzyme activity, inhibitor): > 33 µM

COc1cccc(OC)c1-c1cc(C(=O)NC2(C(=O)O)CCCCC2)nn1-c1ccc(F)cc1
Kb (Ntsr1; calcium signal, antagonist, fluorescence): > 10 µM

O=C(N[C@H]1COC(=O)[C@@H](NC(=O)c2cccc(O)c2[O-])COC(=O)[C@@H](NC(=O)c2cccc(O)c2[O-])COC1=O)c1cccc(O)c1[O-].[Fe+3]
Kd (Neutrophil gelatinase-associated lipocalin (LCN2, Homo sapiens, UniProt P80188, C107S); binding, fluorescence; pH 3): 0.086 µM

CC[C@H](C)[C@H](NC(=O)[C@H](CCCCN)NC(=O)[C@H](CO)NC(=O)[C@H](CC(=O)O)NC(=O)[C@H](CCCCN)NC(=O)[C@H](CCCCN)NC(=O)CNC(=O)[C@H](Cc1c[nH]cn1)NC(=O)[C@@H](N)CCC(N)=O)C(=O)N[C@@H](C)C(=O)N[C@@H](CC(=O)O)C(=O)N[C@@H](Cc1c[nH]cn1)C(=O)N[C@@H](Cc1ccccc1)C(=O)N[C@@H](CCSC)C(=O)N[C@@H](CCCNC(=N)N)C(=O)N[C@@H](CC(C)C)C(=O)N1CCC[C@H]1C(=O)N[C@@H](CCCCN)C(=O)N[C@@H](C)C(=O)O
Kd (PCNA; binding, ITC; pH 7.4): 55.5 µM

CC(C)=CCc1c(O)cc2c(c1O)C(=O)C[C@@H](c1ccc(O)cc1)O2
Ki (Cytochrome P450 1B1 (CYP1B1, Homo sapiens, UniProt Q16678); enzyme activity, inhibitor, fluorescence; 15 min, pH 7.4): 0.23 µM

C#CCOc1ccc(S(=O)(=O)CC2CS2)cc1 (racemic)
IC50 (72 kDa type IV collagenase (MMP2, Homo sapiens, UniProt P08253); enzyme activity, inhibitor, fluorescence): 7 µM

CC[C@H](C)[C@H](NC(=O)[C@H](CCCCNC(C)=O)NC(=O)[C@H](CO)NC(=O)[C@H](CC(=O)O)NC(=O)[C@H](CCCCN)NC(=O)[C@H](CCCCN)NC(=O)CNC(=O)[C@H](Cc1c[nH]cn1)NC(=O)[C@@H](N)CCC(N)=O)C(=O)N[C@H](C(=O)N[C@@H](CC(=O)O)C(=O)N[C@@H](Cc1c[nH]cn1)C(=O)N[C@@H](Cc1ccccc1)C(=O)N[C@@H](CCSC)C(=O)N[C@@H](CCCNC(=N)N)C(=O)N[C@@H](CC(C)C)C(=O)N1CCC[C@H]1C(=O)N[C@@H](CCCCN)C(=O)N[C@@H](C)C(=O)O)[C@@H](C)O
Kd (PCNA; binding, ITC; pH 7.4): 6.14 µM

CCOC(=O)C(CC)(CCCSCCOCCOCCOCCOCCNC(=O)OC(C)(C)C)NC(=O)c1ccc(C2CC2)c(Cc2ccc(F)cc2)n1 (stereo not drawn)
EC50 (Cannabinoid receptor 2 (CNR2, Homo sapiens, UniProt P34972); cAMP, agonist): 0.013 µM

COc1ccc(-c2cc(C(=O)N[C@H](C(=O)O)C3CCCCC3)nn2-c2ccnc3cc(Cl)ccc23)c(OC)c1
Kb (Ntsr1; calcium signal, antagonist, fluorescence): > 10 µM

CN1[C@@H]2C[C@@H](OC(=O)[C@H](CO)c3ccccc3)C[C@H]1[C@@H]1O[C@@H]12
Ki (Ileal sodium/bile acid cotransporter (SLC10A2, Homo sapiens, UniProt Q12908); transporter uptake, inhibitor): 6450 µM

C[C@H](N)Cn1ncc2ccc3c(c21)CCCO3
IC50 (Beta-2 adrenergic receptor (ADRB2, Homo sapiens, UniProt P07550); ligand displacement, radioligand): 0.48 µM

CC[C@H](C)[C@H](NC(=O)[C@H](C)NC(=O)[C@H](CO)NC(=O)[C@H](CC(=O)O)NC(=O)[C@H](CCCCN)NC(=O)[C@H](CCCCN)NC(=O)CNC(=O)[C@H](Cc1c[nH]cn1)NC(=O)[C@@H](N)CCC(N)=O)C(=O)N[C@H](C(=O)N[C@@H](CC(=O)O)C(=O)N[C@@H](Cc1c[nH]cn1)C(=O)N[C@@H](Cc1ccccc1)C(=O)N[C@@H](CCSC)C(=O)N[C@@H](CCCNC(=N)N)C(=O)N[C@@H](CC(C)C)C(=O)N1CCC[C@H]1C(=O)N[C@@H](CCCCN)C(=O)N[C@@H](C)C(=O)O)[C@@H](C)O
Kd (PCNA; binding, ITC; pH 7.4): 24.9 µM

CC(C)(C)[C@H](NC(=O)[C@H](CCCNC(=N)N)NC(=O)Cc1ccc(CNC(=N)N)cc1)C(=O)N[C@@H](CCONC(=N)N)C(=O)NCc1ccc(C(=N)N)cc1
Ki (F10 trypsin-like site; enzyme activity, inhibitor; pH 8): 15 µM

NCC(O)c1ccc(O)c(O)c1F (stereo not drawn)
Ki (Beta-2 adrenergic receptor (ADRB2, Homo sapiens, UniProt P07550, N293F); ligand displacement, radioligand; cell membranes): 216 µM

CC[C@H](C)[C@H](NC(=O)[C@H](CCCCN)NC(=O)[C@H](CO)NC(=O)[C@H](CC(=O)O)NC(=O)[C@H](CCCCN)NC(=O)[C@H](CCCCN)NC(=O)CNC(=O)[C@H](Cc1c[nH]cn1)NC(=O)[C@@H](N)CCC(N)=O)C(=O)N[C@H](C(=O)N[C@@H](CC(=O)O)C(=O)N[C@@H](C)C(=O)N[C@@H](Cc1ccccc1)C(=O)N[C@@H](CCSC)C(=O)N[C@@H](CCCNC(=N)N)C(=O)N[C@@H](CC(C)C)C(=O)N1CCC[C@H]1C(=O)N[C@@H](CCCCN)C(=O)N[C@@H](C)C(=O)O)[C@@H](C)O
Kd (PCNA; binding, ITC; pH 7.4): 126 µM

CC(C)(C)[C@H](NC(=O)[C@H](CCONC(=N)N)NC(=O)Cc1ccc(CNC(=N)N)cc1)C(=O)N[C@@H](CCCCN)C(=O)NCc1ccc(C(=N)N)cc1
Ki (F10 trypsin-like site; enzyme activity, inhibitor; pH 8): 26 µM

NCC(O)c1cc(O)c(O)cc1F (stereo not drawn)
Ki (Beta-2 adrenergic receptor (ADRB2, Homo sapiens, UniProt P07550, N293A); ligand displacement, radioligand; cell membranes): 5450 µM
